Measured values from ChEMBL document CHEMBL5058577, “EUbOPEN Chemogenomics Library 2 (Multiplex)” (2022).

Test system: Fibroblast
Assay: Multiplex assay against human fibroblast
Format: toxicity, cell-based
In short: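 Values for tubulin, mitochondrial-mass and membrane-permeability phenotypes are per cents of cells with healthy nuclei. These cells were identified by CellPathfinder machine-learning gating of live cells that had been stained at seeding with Hoechst33342, BioTracker Green Microtubule Cytoskeleton Dye, MitoTracker Red and Annexin V Alexa Fluor 680 and imaged on a CQ1 microscope at 37°C and 5% CO2 after compound addition. The gating first set Hoechst high-intensity objects apart from normal cells, then split normal cells into healthy, pyknosed or fragmented nuclei, and pyknosed cells into mitotic or apoptotic.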

[1] = 12 h, 1 µM, compound concentration 1 uM, replicate 1
[2] = 12 h, 1 µM, compound concentration 1 uM, replicate 2
[3] = 12 h, 10 µM, compound concentration 10 uM, replicate 1
[4] = 12 h, 10 µM, compound concentration 10 uM, replicate 2
[5] = 24 h, 1 µM, compound concentration 1 uM, replicate 1
[6] = 24 h, 1 µM, compound concentration 1 uM, replicate 2
[7] = 24 h, 10 µM, compound concentration 10 uM, replicate 1
[8] = 24 h, 10 µM, compound concentration 10 uM, replicate 2
[9] = 48 h, 1 µM, compound concentration 1 uM, replicate 1
[10] = 48 h, 1 µM, compound concentration 1 uM, replicate 2
[11] = 48 h, 10 µM, compound concentration 10 uM, replicate 1
[12] = 48 h, 10 µM, compound concentration 10 uM, replicate 2

Br.CS(=O)(=O)Nc1c(O)ccc2c1CCCC2C1=NCCN1 (configuration not stated)
Population Apoptotic (%) [1]: 17% | Population Fragmented Nuclei (%) [1]: 9% | Population Healthy Nuclei (%) [1]: 76% | Population Hoechst High Intensity Objects (%) [1]: 1% | Population Membrane Permeable-Phenotype (%) [1]: 0% | Population Mitochondria Different-Phenotype (%) [1]: 5% | Population Mitotic Cells (%) [1]: 82% | Population Normal (%) [1]: 98% | Population Pyknosed Nuclei (%) [1]: 14% | Population Tubulin-Different-Phenotype (%) [1]: 20% | Total Cell Count [1]: 167 | Population Apoptotic (%) [2]: 31% | Population Fragmented Nuclei (%) [2]: 32% | Population Healthy Nuclei (%) [2]: 47% | Population Hoechst High Intensity Objects (%) [2]: 8% | Population Membrane Permeable-Phenotype (%) [2]: 7% | Population Mitochondria Different-Phenotype (%) [2]: 8% | Population Mitotic Cells (%) [2]: 68% | Population Normal (%) [2]: 91% | Population Pyknosed Nuclei (%) [2]: 19% | Population Tubulin-Different-Phenotype (%) [2]: 38% | Total Cell Count [2]: 192 | Population Apoptotic (%) [3]: 38% | Population Fragmented Nuclei (%) [3]: 20% | Population Healthy Nuclei (%) [3]: 47% | Population Hoechst High Intensity Objects (%) [3]: 6% | Population Membrane Permeable-Phenotype (%) [3]: 1% | Population Mitochondria Different-Phenotype (%) [3]: 7% | Population Mitotic Cells (%) [3]: 61% | Population Normal (%) [3]: 93% | Population Pyknosed Nuclei (%) [3]: 31% | Population Tubulin-Different-Phenotype (%) [3]: 21% | Total Cell Count [3]: 148 | Population Apoptotic (%) [4]: 33% | Population Fragmented Nuclei (%) [4]: 38% | Population Healthy Nuclei (%) [4]: 45% | Population Hoechst High Intensity Objects (%) [4]: 0% | Population Membrane Permeable-Phenotype (%) [4]: 12% | Population Mitochondria Different-Phenotype (%) [4]: 5% | Population Mitotic Cells (%) [4]: 66% | Population Normal (%) [4]: 99% | Population Pyknosed Nuclei (%) [4]: 16% | Population Tubulin-Different-Phenotype (%) [4]: 43% | Total Cell Count [4]: 129 | Population Apoptotic (%) [5]: 56% | Population Fragmented Nuclei (%) [5]: 12% | Population Healthy Nuclei (%) [5]: 77% | Population Hoechst High Intensity Objects (%) [5]: 1% | Population Membrane Permeable-Phenotype (%) [5]: 0% | Population Mitochondria Different-Phenotype (%) [5]: 3% | Population Mitotic Cells (%) [5]: 43% | Population Normal (%) [5]: 98% | Population Pyknosed Nuclei (%) [5]: 10% | Population Tubulin-Different-Phenotype (%) [5]: 16% | Total Cell Count [5]: 159 | Population Apoptotic (%) [6]: 33% | Population Fragmented Nuclei (%) [6]: 25% | Population Healthy Nuclei (%) [6]: 60% | Population Hoechst High Intensity Objects (%) [6]: 7% | Population Membrane Permeable-Phenotype (%) [6]: 2% | Population Mitochondria Different-Phenotype (%) [6]: 7% | Population Mitotic Cells (%) [6]: 66% | Population Normal (%) [6]: 92% | Population Pyknosed Nuclei (%) [6]: 14% | Population Tubulin-Different-Phenotype (%) [6]: 41% | Total Cell Count [6]: 180 | Population Apoptotic (%) [7]: 48% | Population Fragmented Nuclei (%) [7]: 16% | Population Healthy Nuclei (%) [7]: 60% | Population Hoechst High Intensity Objects (%) [7]: 3% | Population Membrane Permeable-Phenotype (%) [7]: 0% | Population Mitochondria Different-Phenotype (%) [7]: 2% | Population Mitotic Cells (%) [7]: 51% | Population Normal (%) [7]: 96% | Population Pyknosed Nuclei (%) [7]: 23% | Population Tubulin-Different-Phenotype (%) [7]: 24% | Total Cell Count [7]: 148 | Population Apoptotic (%) [8]: 41% | Population Fragmented Nuclei (%) [8]: 41% | Population Healthy Nuclei (%) [8]: 44% | Population Hoechst High Intensity Objects (%) [8]: 0% | Population Membrane Permeable-Phenotype (%) [8]: 10% | Population Mitochondria Different-Phenotype (%) [8]: 10% | Population Mitotic Cells (%) [8]: 58% | Population Normal (%) [8]: 99% | Population Pyknosed Nuclei (%) [8]: 13% | Population Tubulin-Different-Phenotype (%) [8]: 41% | Total Cell Count [8]: 130 | Population Apoptotic (%) [9]: 57% | Population Fragmented Nuclei (%) [9]: 14% | Population Healthy Nuclei (%) [9]: 76% | Population Hoechst High Intensity Objects (%) [9]: 4% | Population Membrane Permeable-Phenotype (%) [9]: 4% | Population Mitochondria Different-Phenotype (%) [9]: 3% | Population Mitotic Cells (%) [9]: 42% | Population Normal (%) [9]: 95% | Population Pyknosed Nuclei (%) [9]: 8% | Population Tubulin-Different-Phenotype (%) [9]: 24% | Total Cell Count [9]: 167 | Population Apoptotic (%) [10]: 38% | Population Fragmented Nuclei (%) [10]: 26% | Population Healthy Nuclei (%) [10]: 61% | Population Hoechst High Intensity Objects (%) [10]: 5% | Population Membrane Permeable-Phenotype (%) [10]: 0% | Population Mitochondria Different-Phenotype (%) [10]: 9% | Population Mitotic Cells (%) [10]: 61% | Population Normal (%) [10]: 94% | Population Pyknosed Nuclei (%) [10]: 12% | Population Tubulin-Different-Phenotype (%) [10]: 41% | Total Cell Count [10]: 177 | Population Apoptotic (%) [11]: 61% | Population Fragmented Nuclei (%) [11]: 22% | Population Healthy Nuclei (%) [11]: 61% | Population Hoechst High Intensity Objects (%) [11]: 6% | Population Membrane Permeable-Phenotype (%) [11]: 1% | Population Mitochondria Different-Phenotype (%) [11]: 2% | Population Mitotic Cells (%) [11]: 38% | Population Normal (%) [11]: 93% | Population Pyknosed Nuclei (%) [11]: 15% | Population Tubulin-Different-Phenotype (%) [11]: 21% | Total Cell Count [11]: 145 | Population Apoptotic (%) [12]: 33% | Population Fragmented Nuclei (%) [12]: 48% | Population Healthy Nuclei (%) [12]: 44% | Population Hoechst High Intensity Objects (%) [12]: 1% | Population Membrane Permeable-Phenotype (%) [12]: 3% | Population Mitochondria Different-Phenotype (%) [12]: 9% | Population Mitotic Cells (%) [12]: 66% | Population Normal (%) [12]: 98% | Population Pyknosed Nuclei (%) [12]: 7% | Population Tubulin-Different-Phenotype (%) [12]: 45% | Total Cell Count [12]: 127
